Data on eight compounds can be found in ChEMBL document CHEMBL1828500, “Synthesis and biological evaluation of dihydroindeno and indeno [1,2-e] [1,2,4]triazolo [3,4-b] [1,3,4]thiadiazines as antimicrobial agents” (2011).

SMILES strings stand for the structures. In brackets after ≈: the same amount, converted by molar mass. Activity calls are given as the source filed them. The calls are words filed in the database; no cut-off is given here.

For one experiment, the system named is Staphylococcus aureus. The experiment is described as follows: Antibacterial activity against Staphylococcus aureus MTCC 96 at 2 mg/ml after 24 hrs by agar well diffusion method. It counts as functional. Conditions: MTCC 96, 24 h, read-out: DIZ. The method, boiled down:
(§1)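 Cultures adjusted to 0.5 McFarland and left 15 min on agar for adsorption. 8 mm wells bored and loaded with compound at 2.0 mg/mL in DMSO. Incubated 37 °C for 24 h. Growth-inhibition zone diameter (mm) read with a zone scale and reported as the average. DMSO served as negative control and ciprofloxacin as positive control.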
On the technique in general: In agar diffusion tests the substance spreads into inoculated agar from a disc or well.
Regarding `CCc1nnc2n1N=C1c3cccc(C)c3CC1S2` (stereo not drawn), the zone of inhibition at 2000 µg/mL came to 26.6 mm.
As to `c1ccc2c(c1)CC1Sc3nncn3N=C21` (stereo not drawn), the zone of inhibition at 2000 µg/mL was 15.3 mm.
As for `Cc1nnc2n1N=C1c3ccccc3CC1S2` (stereo not drawn), the zone of inhibition at 2000 µg/mL amounted to 14.6 mm.
For `c1ccc(-c2nnc3sc4cc5ccccc5c-4nn23)cc1`, the zone of inhibition at 2000 µg/mL amounted to 14.6 mm.
On the same count and under the same terms, the value for `Cc1nnc2sc3cc4ccccc4c-3nn12` was 14.6 mm; that for `c1ccc2c3nn4cnnc4sc-3cc2c1` was 14.3 mm; that for `CCc1nnc2sc3cc4ccccc4c-3nn12` was 16.3 mm.

In the next experiment the test system is Bacillus subtilis. The experiment is described as follows: Antibacterial activity against Bacillus subtilis MTCC 121 at 2 mg/ml after 24 hrs by agar well diffusion method. The class given is functional. The settings on record: MTCC 121, 24 h, read-out: DIZ. The method, boiled down:
as §1
Take `CCc1nnc2n1N=C1c3cccc(C)c3CC1S2` (stereo not drawn): the zone of inhibition at 2000 µg/mL came out at 28 mm.
The same measure, in the same setting: with `c1ccc2c(c1)CC1Sc3nncn3N=C21` (stereo not drawn) the figure was 17.6 mm; with `Cc1nnc2n1N=C1c3ccccc3CC1S2` (stereo not drawn), 16.3 mm; with `c1ccc(-c2nnc3sc4cc5ccccc5c-4nn23)cc1`, 15 mm.
The same measure, in the same setting: the value for `Cc1nnc2sc3cc4ccccc4c-3nn12` was 15.3 mm; that for `c1ccc2c3nn4cnnc4sc-3cc2c1` was 16 mm.
Regarding `CCc1nnc2sc3cc4ccccc4c-3nn12`, the zone of inhibition at 2000 µg/mL worked out at 17.6 mm.

For a further experiment, the system named is Penicillium sp. The experiment is described as follows: Antifungal activity against Penicillium sp. assessed as inhibition of mycelial growth at 4 mg/ml after 7 days. The settings on record: 168 h, read-out: GI. It counts as functional. A digest of the protocol:
(§2)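 Poisoned food method. Molds grown on Sabouraud dextrose agar at 25 °C for 7 days to provide inocula. Molten SDA (45 °C) dosed with compound at 4.0 mg/mL in DMSO, then solidified. 8 mm fungal plugs from colony margins placed centrally. Incubated 25 °C for 7 days, in triplicate. % mycelial growth inhibition calculated from colony diameters versus DMSO control. Fluconazole served as positive control.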
Consider `CCc1nnc2n1N=C1c3cccc(C)c3CC1S2` (stereo not drawn), for which the inhibition of growth at 4000 µg/mL stood at 65.5%.
Consider `c1ccc2c(c1)CC1Sc3nncn3N=C21` (stereo not drawn), for which the inhibition of growth at 4000 µg/mL is 51.1%.
Still for that read-out and setting: the value for `Cc1nnc2n1N=C1c3ccccc3CC1S2` (stereo not drawn) was 55.5%; that for `c1ccc(-c2nnc3sc4cc5ccccc5c-4nn23)cc1` was 51.1%; that for `Cc1nnc2sc3cc4ccccc4c-3nn12` was 52.5%.
On to `c1ccc2c3nn4cnnc4sc-3cc2c1`, for which the inhibition of growth at 4000 µg/mL came out at 51.1%.
Consider `CCc1nnc2sc3cc4ccccc4c-3nn12`, for which the inhibition of growth at 4000 µg/mL came out at 50%.
Same read-out and setting: with `OC(Cn1cncn1)(Cn1cncn1)c1ccc(F)cc1F` [FLUCONAZOLE] the figure was 83.3%.

The test system of another experiment is Staphylococcus aureus. The experiment is described as follows: Antibacterial activity against Staphylococcus aureus MTCC 96 after 24 hrs by agar well diffusion method. It counts as functional. The settings on record: MTCC 96, 24 h. The method, boiled down: (§3)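 MIC by modified agar well diffusion. Two-fold serial dilutions (DMSO stock diluted in sterile distilled water), range 256 to 0.5, placed in wells in triplicate. Agar was pre-seeded with 100 standardized inoculum at 10⁶ cfu/mL. Incubated aerobically at 37 °C for 24 h. MIC taken as lowest concentration giving a clear zone, i.e. complete growth inhibition.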
Usually MIC stands for the lowest concentration that inhibits growth of the organism. A lower MIC goes with greater potency. Turning to `CCc1nnc2n1N=C1c3cccc(C)c3CC1S2` (stereo not drawn), the MIC was 8 µg/mL (≈ 29.6 µM).
`c1ccc2c(c1)CC1Sc3nncn3N=C21` (stereo not drawn) came in with an MIC of 128 µg/mL (≈ 561 µM).
Same read-out and setting: with `Cc1nnc2n1N=C1c3ccccc3CC1S2` (stereo not drawn) the figure was 256 µg/mL (≈ 1060 µM); with `c1ccc(-c2nnc3sc4cc5ccccc5c-4nn23)cc1`, 256 µg/mL (≈ 847 µM); with `Cc1nnc2sc3cc4ccccc4c-3nn12`, 256 µg/mL (≈ 1070 µM).
For the compound `c1ccc2c3nn4cnnc4sc-3cc2c1`, inhibition of growth (MIC) required 256 µg/mL (≈ 1130 µM).
Compound `CCc1nnc2sc3cc4ccccc4c-3nn12` had an MIC of 128 µg/mL (≈ 503 µM).

The test system of a further experiment is Pseudomonas aeruginosa. The experiment is described as follows: Antibacterial activity against Pseudomonas aeruginosa MTCC 741 at 2 mg/ml after 24 hrs by agar well diffusion method. The class given is functional.
Details: not given
A digest of the protocol: as §1
Consider `c1ccc2c(c1)CC1Sc3nncn3N=C21` (stereo not drawn), for which the “diameter of the inhibition zone (DIZ)” value is “inactive”.
As to `Cc1nnc2n1N=C1c3ccccc3CC1S2` (stereo not drawn), the “diameter of the inhibition zone (DIZ)” value is “inactive”.
The same measure, in the same setting: the value for `c1ccc(-c2nnc3sc4cc5ccccc5c-4nn23)cc1` was “inactive”; that for `Cc1nnc2sc3cc4ccccc4c-3nn12` was “inactive”; that for `c1ccc2c3nn4cnnc4sc-3cc2c1` was “inactive”.
For `CCc1nnc2sc3cc4ccccc4c-3nn12`, the “diameter of the inhibition zone (DIZ)” value was “inactive”.

The experiment is the same for the next values; noted with them: MTCC 741, 24 h, read-out: DIZ.
As for `CCc1nnc2n1N=C1c3cccc(C)c3CC1S2` (stereo not drawn), the zone of inhibition at 2000 µg/mL was determined as 19.3 mm.

The test system of the next experiment is Aspergillus flavus. As to the kind of experiment: Antifungal activity against Aspergillus flavus assessed as inhibition of mycelial growth at 4 mg/ml after 7 days. It counts as functional. The settings on record: 168 h, read-out: GI. The method, boiled down: as §2
For the compound `CCc1nnc2n1N=C1c3cccc(C)c3CC1S2` (stereo not drawn), the inhibition of growth at 4000 µg/mL is 63.3%.
With `c1ccc2c(c1)CC1Sc3nncn3N=C21` (stereo not drawn), the inhibition of growth at 4000 µg/mL was 52.5%.
Same read-out and setting: with `Cc1nnc2n1N=C1c3ccccc3CC1S2` (stereo not drawn) the figure was 51.1%.
Regarding `c1ccc(-c2nnc3sc4cc5ccccc5c-4nn23)cc1`, the inhibition of growth at 4000 µg/mL turned out to be 48.8%.
The same measure, in the same setting: with `Cc1nnc2sc3cc4ccccc4c-3nn12` the figure was 48.8%; with `c1ccc2c3nn4cnnc4sc-3cc2c1`, 50%; with `CCc1nnc2sc3cc4ccccc4c-3nn12`, 45.5%.
`OC(Cn1cncn1)(Cn1cncn1)c1ccc(F)cc1F` [FLUCONAZOLE]: the inhibition of growth at 4000 µg/mL was determined as 77.7%.

A further experiment has as its system Aspergillus niger. The experiment is described as follows: Antifungal activity against Aspergillus niger assessed as inhibition of mycelial growth at 4 mg/ml after 7 days. It counts as functional. The settings on record: 168 h, read-out: GI. The method, boiled down: as §2
Turning to `CCc1nnc2n1N=C1c3cccc(C)c3CC1S2` (stereo not drawn), the inhibition of growth at 4000 µg/mL stood at 64.4%.
The same measure, in the same setting: with `c1ccc2c(c1)CC1Sc3nncn3N=C21` (stereo not drawn) the figure was 51.1%; with `Cc1nnc2n1N=C1c3ccccc3CC1S2` (stereo not drawn), 53.3%.
For `c1ccc(-c2nnc3sc4cc5ccccc5c-4nn23)cc1`, the inhibition of growth at 4000 µg/mL came out at 45.5%.
For `Cc1nnc2sc3cc4ccccc4c-3nn12`, the inhibition of growth at 4000 µg/mL worked out at 50%.
For `c1ccc2c3nn4cnnc4sc-3cc2c1`, the inhibition of growth at 4000 µg/mL was determined as 53.3%.
Still for that read-out and setting: with `CCc1nnc2sc3cc4ccccc4c-3nn12` the figure was 48.8%; with `OC(Cn1cncn1)(Cn1cncn1)c1ccc(F)cc1F` [FLUCONAZOLE], 81.1%.

The test system of another experiment is Escherichia coli. The experiment is described as follows: Antibacterial activity against Escherichia coli MTCC 1652 at 2 mg/ml after 24 hrs by agar well diffusion method. The class given is functional.
Details: not given
A digest of the protocol:
as §1
`c1ccc2c(c1)CC1Sc3nncn3N=C21` (stereo not drawn): the “diameter of the inhibition zone (DIZ)” value was “inactive”.
The same measure, in the same setting: the value for `Cc1nnc2n1N=C1c3ccccc3CC1S2` (stereo not drawn) was “inactive”.
The same measure, in the same setting: with `c1ccc(-c2nnc3sc4cc5ccccc5c-4nn23)cc1` the entry was “inactive”.
Same read-out and setting: the value for `Cc1nnc2sc3cc4ccccc4c-3nn12` was “inactive”; that for `c1ccc2c3nn4cnnc4sc-3cc2c1` was “inactive”; that for `CCc1nnc2sc3cc4ccccc4c-3nn12` was “inactive”.

Staying with this experiment, now noted: MTCC 1652, 24 h, read-out: DIZ.
With `CCc1nnc2n1N=C1c3cccc(C)c3CC1S2` (stereo not drawn), the zone of inhibition at 2000 µg/mL came out at 21 mm.

For the next experiment, the system named is Bacillus subtilis. The experiment is described as follows: Antibacterial activity against Bacillus subtilis MTCC 121 after 24 hrs by agar well diffusion method. It counts as functional. Conditions: MTCC 121, 24 h. A digest of the protocol: as §3
In the case of `CCc1nnc2n1N=C1c3cccc(C)c3CC1S2` (stereo not drawn), the MIC is 4 µg/mL (≈ 14.8 µM).
Regarding `c1ccc2c(c1)CC1Sc3nncn3N=C21` (stereo not drawn), the MIC amounted to 128 µg/mL (≈ 561 µM).
Still for that read-out and setting: the value for `Cc1nnc2n1N=C1c3ccccc3CC1S2` (stereo not drawn) was 128 µg/mL (≈ 528 µM).
Regarding `c1ccc(-c2nnc3sc4cc5ccccc5c-4nn23)cc1`, the MIC was determined as 256 µg/mL (≈ 847 µM).
As for `Cc1nnc2sc3cc4ccccc4c-3nn12`, the MIC stood at 256 µg/mL (≈ 1070 µM).
As for `c1ccc2c3nn4cnnc4sc-3cc2c1`, the MIC worked out at 128 µg/mL (≈ 566 µM).
`CCc1nnc2sc3cc4ccccc4c-3nn12`: inhibition of growth (MIC) required 128 µg/mL (≈ 503 µM).

The next experiment concerns Pseudomonas aeruginosa. The experiment is described as follows: Antibacterial activity against Pseudomonas aeruginosa MTCC 741 after 24 hrs by agar well diffusion method. It counts as functional. Conditions: MTCC 741, 24 h. A digest of the protocol: as §3
The compound `CCc1nnc2n1N=C1c3cccc(C)c3CC1S2` (stereo not drawn) came in with an MIC of 32 µg/mL (≈ 118 µM).

The next experiment concerns Escherichia coli. The experiment is described as follows: Antibacterial activity against Escherichia coli MTCC 1652 after 24 hrs by agar well diffusion method. It counts as functional. The settings on record: MTCC 1652, 24 h. A digest of the protocol:
as §3
`CCc1nnc2n1N=C1c3cccc(C)c3CC1S2` (stereo not drawn): the MIC turned out to be 32 µg/mL (≈ 118 µM).
